Key:
[1] = system: Human immunodeficiency virus 1; test: Antiviral activity against R5-HIV1MDR/C assessed as inhibition of p24 Gag protein production in human PHA-PBMC by ELISA; assay type: functional, organism-based
Procedure, shortened: (§1)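 PHA-stimulated PBMC (10^6 cells/ml; 10^5 cells/well) were infected with 50 TCID50 of HIV-1Ba-L or a primary multidrug-resistant isolate and cultured with drug in 10-fold serial dilutions. On day 7, supernatant p24 Gag was measured by automated chemiluminescent enzyme immunoassay. EC50 is the concentration that halves p24 relative to drug-free cultures. Triplicate assays.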

[2] = system: Human immunodeficiency virus 1; test: Antiviral activity against R5-HIV1MDR/G assessed as inhibition of p24 Gag protein in human PHA-PBMC by ELISA relative to X4-HIV1NL4-3; assay type: functional
MT4 = test: Cytotoxicity against human MT4 cells by MTT assay; assay type: functional
[3] = system: Human immunodeficiency virus 1; test: Antiviral activity against R5-HIV1MDR/G assessed as inhibition of p24 Gag protein production in human PHA-PBMC by ELISA; assay type: functional, organism-based; procedure, shortened: as §1
[4] = system: Human immunodeficiency virus 1; test: Ratio of EC50 for X4-HIV1MDR/C in human PHA-PBMC to EC50 for X4-HIV1NL4-3 in human MT4 cells; assay type: functional, NL4-3
[5] = Cytotoxicity against human PHA-PBMC cells by MTT assay; assay type: cell-based
[6] = system: Human immunodeficiency virus 1; test: Ratio of EC50 for R5-HIV1MDR/MM in human PHA-PBMC to EC50 for R5-HIV1Ba-L in human PHA-PBMC; assay type: functional
[7] = system: Human immunodeficiency virus 1; test: Antiviral activity against R5-HIV1MDR/MM assessed as inhibition of p24 Gag protein production in human PHA-PBMC by ELISA; assay type: functional, organism-based; procedure, shortened: as §1
[8] = system: Human immunodeficiency virus 1; test: Antiviral activity against X4-HIV1 NL4-3 assessed as […] in human MT4 cells by MTT assay; assay type: functional, organism-based; settings: Human immunodeficiency virus 1, NL4-3, MT4
CCRF-CEM [9] = test: Metabolic stability of the compound in human CEM cells assessed as 3'-azido-2',3'-dideoxythymidine diphosphate intracellular levels at 200 nM after 24 hrs; assay type: ADME, cell-based; settings: 0.2 µM
Procedure, shortened: (§2)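 CEM cells (10^6 cells/ml) were loaded 6 h with 200 nM [3H]-labelled nucleoside, washed thoroughly, then cultured drug-free for 0, 2, 4, 8, 12 or 24 h. Cells were extracted in 60% methanol, and mono-, di- and triphosphates were quantified by SAX HPLC with fraction scintillation counting. Values are means of 2–3 independent experiments.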

CCRF-CEM [10] = test: Drug level in human CD4+CEM cells assessed as increase in 4'-ethynyl-2-fluoro-2'-deoxyadenosine triphosphate level at 0.1 uM after 6 hrs; assay type: ADME, cell-based
Procedure, shortened: (§3)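 CEM cells (10^6 cells/ml) were incubated 6 h with 0.1, 1 or 10 µM [3H]-labelled nucleoside, then washed. Intracellular nucleosides/nucleotides were extracted in 60% methanol and separated by SAX ion-exchange HPLC on an ammonium phosphate gradient. One-minute fractions up to 40 min were scintillation-counted, and each peak plus flanking fractions were summed. Two independent experiments were run.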

CCRF-CEM [11] = test: Metabolic stability of the compound in human CD4+ CEM cells assessed as 4'-ethynyl-2-fluoro-2'-deoxyadenosine monophosphate intracellular levels at 200 nM after 8 hrs; assay type: ADME, cell-based; settings: 0.2 µM; procedure, shortened: as §2
[12] = system: Human immunodeficiency virus 1; test: Antiviral activity against R5-HIV1Ba-L assessed as inhibition of p24 Gag protein production in human PHA-PBMC by ELISA; assay type: functional, organism-based; settings: Human immunodeficiency virus 1, Ba-L; procedure, shortened: as §1
CCRF-CEM [13] = test: Drug level in human CD4+CEM cells per 10^9 cells at 0.1 uM; assay type: ADME, cell-based; procedure, shortened: as §3
CCRF-CEM [14] = test: Metabolic stability of the compound in human CD4+ CEM cells assessed as 4'-ethynyl-2-fluoro-2'-deoxyadenosine triphosphate intracellular levels at 200 nM after 8 hrs; assay type: ADME, cell-based; settings: 0.2 µM; procedure, shortened: as §2
CCRF-CEM [15] = test: Metabolic stability of the compound in human CEM cells assessed as 3'-azido-2',3'-dideoxythymidine triphosphate intracellular levels at 200 nM after 24 hrs; assay type: ADME, cell-based; settings: 0.2 µM; procedure, shortened: as §2
CCRF-CEM [16] = test: Drug uptake in human CD4+CEM cells assessed as 4'-ethynyl-2-fluoro-2'-deoxyadenosine monophosphate half life at 200 nM; assay type: ADME, cell-based; settings: 0.2 µM; procedure, shortened: as §2
[17] = system: Human immunodeficiency virus 1; test: Antiviral activity against HIV1 NL4-3 replication in human MT4 cells at 0.01 uM pretreated 48 hrs before infection assessed as protection at 0.01 uM by MTT assay; assay type: functional
[18] = system: Human immunodeficiency virus 1; test: Antiviral activity against HIV1 NL4-3 replication in human MT4 cells at 0.01 uM pretreated 24 hrs before infection assessed as protection at 0.01 uM by MTT assay; assay type: functional
CCRF-CEM [19] = test: Metabolic stability of the compound in human CD4+ CEM cells assessed as 4'-ethynyl-2-fluoro-2'-deoxyadenosine diphosphate intracellular levels at 200 nM after 8 hrs; assay type: ADME, cell-based; settings: 0.2 µM; procedure, shortened: as §2
CCRF-CEM [20] = test: Drug uptake in human CD4+CEM cells assessed as 4'-ethynyl-2-fluoro-2'-deoxyadenosine diphosphate half life at 200 nM; assay type: ADME, cell-based; settings: 0.2 µM; procedure, shortened: as §2
CCRF-CEM [21] = test: Metabolic stability of the compound in human CEM cells assessed as 3'-azido-2',3'-dideoxythymidine monophosphate intracellular levels at 200 nM after 24 hrs; assay type: ADME, cell-based; settings: 0.2 µM; procedure, shortened: as §2
CCRF-CEM [22] = test: Drug uptake in human CD4+CEM cells assessed as 4'-ethynyl-2-fluoro-2'-deoxyadenosine triphosphate half life at 200 nM; assay type: ADME, cell-based; settings: 0.2 µM; procedure, shortened: as §2
[23] = Inhibition of human DNA polymerase alpha using calf thymus DNA as a template
Procedure, shortened: (§4)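 Each 30-min, 37 °C reaction contained 50 mM Tris pH 8.0, 8 mM MgCl2, 60 mM KCl, 10 mM DTT, BSA, 0.3 µM [α-32P]dATP, inhibitor, and either 250 nM D21/D36 or 0.1 mg/ml activated calf thymus DNA. Enzyme was 1 unit polymerase α, 100 nM β or 2.5 nM γ. Reactions were stopped with EDTA and spotted onto DE81 filters. Incorporated dAMP was quantified by phosphorimaging to give the IC50.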

[24] = Inhibition of human DNA polymerase gamma using calf thymus DNA as a template; procedure, shortened: as §4
[25] = Inhibition of human DNA polymerase gamma using D21/D36 DNA as a template; procedure, shortened: as §4
[26] = Inhibition of human DNA polymerase beta using D21/D36 DNA as a template; procedure, shortened: as §4
[27] = Inhibition of human DNA polymerase beta using calf thymus DNA as a template; procedure, shortened: as §4
[28] = system: Human immunodeficiency virus 1; test: Antiviral activity against HIV1 NL4-3 replication in human MT4 cells at 0.01 uM pretreated 24 hrs before infection assessed as protection at 1 uM by MTT assay; assay type: functional
[29] = system: Human immunodeficiency virus 1; test: Antiviral activity against HIV1 NL4-3 replication in human MT4 cells at 0.01 uM pretreated 48 hrs before infection assessed as protection at 1 uM by MTT assay; assay type: functional
CCRF-CEM [30] = test: Metabolic stability of the compound in human CD4+ CEM cells assessed as 3'-azido-2',3'-dideoxythymidine triphosphate intracellular levels at 200 nM after 8 hrs; assay type: ADME, cell-based; settings: 0.2 µM; procedure, shortened: as §2
CCRF-CEM [31] = test: Drug uptake in human CD4+CEM cells assessed as 3'-azido-2',3'-dideoxythymidine monophosphate half life at 200 nM; assay type: ADME, cell-based; settings: 0.2 µM; procedure, shortened: as §2
CCRF-CEM [32] = test: Drug level in human CD4+CEM cells assessed as increase in 3'-azido-2',3'-dideoxythymidine triphosphate level at 0.1 uM after 6 hrs; assay type: ADME, cell-based; procedure, shortened: as §3
CCRF-CEM [33] = test: Drug uptake in human CD4+CEM cells assessed as 3'-azido-2',3'-dideoxythymidine triphosphate half life at 200 nM; assay type: ADME, cell-based; settings: 0.2 µM; procedure, shortened: as §2
CCRF-CEM [34] = test: Drug uptake in human CD4+CEM cells assessed as 3'-azido-2',3'-dideoxythymidine diphosphate half life at 200 nM; assay type: ADME, cell-based; settings: 0.2 µM; procedure, shortened: as §2
CCRF-CEM [35] = test: Metabolic stability of the compound in human CD4+ CEM cells assessed as 3'-azido-2',3'-dideoxythymidine monophosphate intracellular levels at 200 nM after 8 hrs; assay type: ADME, cell-based; settings: 0.2 µM; procedure, shortened: as §2
CCRF-CEM [36] = test: Metabolic stability of the compound in human CD4+ CEM cells assessed as 3'-azido-2',3'-dideoxythymidine diphosphate intracellular levels at 200 nM after 8 hrs; assay type: ADME, cell-based; settings: 0.2 µM; procedure, shortened: as §2

CC(C)(C)NC(=O)[C@@H]1C[C@@H]2CCCC[C@@H]2CN1C[C@@H](O)[C@H](Cc1ccccc1)NC(=O)[C@H](CC(N)=O)NC(=O)c1ccc2ccccc2n1
EC50 [1]: 37 nM | fold change (FC) [2]: 3 | CC50 (MT4): 26000 nM | EC50 [3]: 26 nM | fold change (FC) [4]: 4 | CC50 [5]: 78000 nM | fold change (FC) [6]: 28 | EC50 [7]: 220 nM

CC(C)CN(C[C@@H](O)[C@H](Cc1ccccc1)NC(=O)O[C@H]1CCOC1)S(=O)(=O)c1ccc(N)cc1
EC50 [1]: 280 nM | fold change (FC) [2]: 10 | CC50 (MT4): > 100000 nM | EC50 [8]: 24 nM | fold change (FC) [4]: 12 | CC50 [5]: > 100000 nM | fold change (FC) [6]: 17

C#C[C@]1(CO)O[C@@H](n2cnc3c(N)nc(F)nc32)C[C@@H]1O
Activity (CCRF-CEM [9]): 23% | Activity (CCRF-CEM [10]): 22 | Activity (CCRF-CEM [11]): 50% | EC50 [1]: 4 nM | EC50 [12]: 0.4 nM | fold change (FC) [2]: 21 | Drug uptake (CCRF-CEM [13]): 1730 pmol | Activity (CCRF-CEM [14]): 72% | CC50 (MT4): 11000 nM | Activity (CCRF-CEM [15]): 38% | EC50 [8]: 1 nM | t1/2 (CCRF-CEM [16]): 8.1 h | Activity [17]: 47% | Activity [18]: 75% | EC50 [3]: 21 nM | fold change (FC) [4]: 4 | Activity (CCRF-CEM [19]): 45% | t1/2 (CCRF-CEM [20]): 6.7 h | CC50 [5]: 12000 nM | Activity (CCRF-CEM [21]): 31% | fold change (FC) [6]: 8 | EC50 [7]: 3 nM | t1/2 (CCRF-CEM [22]): 17.2 h

C#C[C@]1(COP(=O)(O)OP(=O)(O)OP(=O)(O)O)O[C@@H](n2cnc3c(N)nc(F)nc32)C[C@@H]1O
IC50 [23]: > 100000 nM | IC50 [24]: 10000 nM | IC50 [25]: > 100000 nM | Ki [25]: 24400 nM | IC50 [26]: > 100000 nM | IC50 [27]: > 100000 nM

Nc1ncnc2c1ncn2[C@H]1CC[C@@H](COP(=O)(O)OP(=O)(O)OP(=O)(O)O)O1 [DDA-TRIPHOSPHATE]
IC50 [23]: > 100000 nM | IC50 [24]: 200 nM | IC50 [25]: 2000 nM | Ki [25]: 4600 nM | IC50 [26]: 3000 nM | IC50 [27]: 200 nM

C[C@H](Cn1cnc2c(N)ncnc21)OCP(=O)(O)O [TENOFOVIR ANHYDROUS]
EC50 [1]: 47 nM | EC50 [12]: 32 nM | fold change (FC) [2]: 3 | Activity [28]: 90% | EC50 [3]: 87 nM | fold change (FC) [4]: 2 | CC50 [5]: 53000 nM | fold change (FC) [6]: 3 | EC50 [7]: 82 nM | Activity [29]: 64%

Cc1cn([C@H]2C[C@H](N=[N+]=[N-])[C@@H](CO)O2)c(=O)[nH]c1=O [ZIDOVUDINE]
Activity (CCRF-CEM [30]): 26% | Activity (CCRF-CEM [9]): 11% | t1/2 (CCRF-CEM [31]): 1.4 h | EC50 [1]: 390 nM | fold change (FC) [2]: 12 | Activity (CCRF-CEM [32]): 2.4 | Activity [28]: 55% | Drug uptake (CCRF-CEM [13]): 4349 pmol | CC50 (MT4): > 100000 nM | Activity (CCRF-CEM [15]): 9% | EC50 [8]: 33 nM | EC50 [3]: 380 nM | fold change (FC) [4]: 12 | t1/2 (CCRF-CEM [33]): 2.8 h | t1/2 (CCRF-CEM [34]): 1.6 h | Activity (CCRF-CEM [35]): 16% | CC50 [5]: > 10000 nM | Activity (CCRF-CEM [21]): 10% | fold change (FC) [6]: 22 | EC50 [7]: 340 nM | Activity [29]: 9.2% | Activity (CCRF-CEM [36]): 26%

Reference: ChEMBL document CHEMBL1155177, “Activity against human immunodeficiency virus type 1, intracellular metabolism, and effects on human DNA polymerases of 4'-ethynyl-2-fluoro-2'-deoxyadenosine” (Antimicrob Agents Chemother, 2007)
